Activity calls are given as the source filed them. No cut-off for these calls is given here.
What was measured:
[1] = target: T1, Mitogen-activated protein kinase 1 (Homo sapiens, UniProt P28482); experiment: Inhibition of activated ERK2 (unknown origin) using IMAP peptide substrate after 30 mins by activated ERK2 assay
Procedure, shortened: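 IMAP fluorescence-polarization assay. Started with 1 μM substrate peptide (100 nM fluorescein-labelled) and 30 μM ATP. Run 30 min, stopped with IMAP beads, read after 30 min. N = 2.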

[2] = target: T2, Dual specificity mitogen-activated protein kinase kinase; MEK1/2 (Homo sapiens) (UniProt P36507+Q02750); experiment: Binding affinity to unphosphorylated MEK (unknown origin) by temperature dependent fluorescence (TdF) assay
T2 sequence (P36507 whole entry, looked up): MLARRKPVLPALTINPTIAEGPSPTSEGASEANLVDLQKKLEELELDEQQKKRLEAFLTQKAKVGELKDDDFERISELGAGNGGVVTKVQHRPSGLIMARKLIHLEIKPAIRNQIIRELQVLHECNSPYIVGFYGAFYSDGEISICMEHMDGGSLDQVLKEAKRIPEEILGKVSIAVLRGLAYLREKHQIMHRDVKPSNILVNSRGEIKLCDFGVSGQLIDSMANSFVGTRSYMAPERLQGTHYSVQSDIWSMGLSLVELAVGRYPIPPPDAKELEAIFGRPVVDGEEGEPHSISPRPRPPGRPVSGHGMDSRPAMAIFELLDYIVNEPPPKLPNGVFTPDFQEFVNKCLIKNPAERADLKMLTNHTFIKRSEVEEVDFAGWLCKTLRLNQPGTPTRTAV
T2 sequence (Q02750 whole entry, looked up): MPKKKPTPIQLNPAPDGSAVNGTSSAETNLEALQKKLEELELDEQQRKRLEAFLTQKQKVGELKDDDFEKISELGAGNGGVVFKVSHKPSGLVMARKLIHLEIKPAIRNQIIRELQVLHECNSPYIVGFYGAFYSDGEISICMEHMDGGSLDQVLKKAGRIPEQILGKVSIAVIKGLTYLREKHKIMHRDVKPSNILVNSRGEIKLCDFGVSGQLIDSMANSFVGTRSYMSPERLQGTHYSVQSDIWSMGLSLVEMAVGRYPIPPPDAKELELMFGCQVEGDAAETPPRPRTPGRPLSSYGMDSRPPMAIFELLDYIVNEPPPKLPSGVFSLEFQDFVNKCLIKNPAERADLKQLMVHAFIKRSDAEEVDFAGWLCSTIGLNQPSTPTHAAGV

[3] = target: T2, Dual specificity mitogen-activated protein kinase kinase; MEK1/2 (Homo sapiens); experiment: Binding affinity to phosphorylated MEK (unknown origin) by temperature dependent fluorescence (TdF) assay
[4] = target: Mitogen-activated protein kinase 1 (Mus musculus) (UniProt P63085); experiment: Inhibition of inactive ERK2 (mouse) coupled with human MEK1 using IMAP peptide substrate after 30 mins by coupled ERK2 assay
Chain of Mitogen-activated protein kinase 1 (Mus musculus) (P63085 whole entry, looked up): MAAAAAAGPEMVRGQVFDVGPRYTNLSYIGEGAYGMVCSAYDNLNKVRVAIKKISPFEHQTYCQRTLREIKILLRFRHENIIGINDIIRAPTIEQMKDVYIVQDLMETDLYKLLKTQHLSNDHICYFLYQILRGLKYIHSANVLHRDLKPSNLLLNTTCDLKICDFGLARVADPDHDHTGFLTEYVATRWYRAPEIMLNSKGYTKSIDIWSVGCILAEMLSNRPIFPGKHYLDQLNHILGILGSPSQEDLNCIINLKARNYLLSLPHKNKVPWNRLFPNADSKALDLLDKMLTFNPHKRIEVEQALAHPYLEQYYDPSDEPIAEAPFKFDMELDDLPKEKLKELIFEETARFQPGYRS

[5] = target: T1, Mitogen-activated protein kinase 1; experiment: Binding to phosphorylated ERK2 (unknown origin) by temperature dependent fluorescence (TdF) assay
[6] = target: T1, Mitogen-activated protein kinase 1; experiment: Binding to unphosphorylated ERK2 (unknown origin) by temperature dependent fluorescence (TdF) assay
A2058 [7] = experiment: Cytotoxicity against human A2058 cells expressing BRAF mutant after 3 days by proliferation assay; type: functional, cell-based; settings: A2058, 72 h
Procedure, shortened: (§1)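 A2058, Colo-205 (2000 cells/well) or A375SM (1500 cells/well) in RPMI1640 with 10% FBS and penicillin–streptomycin, on collagen-coated plates. Cells attach for 2 h, then compound is added in DMSO (final 1.0% or 0.1%). Incubated 3 days at 37 °C, 5% CO2. Viability read by CellTiter-Glo luminescence.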

[8] = target: Tyrosine-protein kinase ABL1 (Homo sapiens, UniProt P00519); experiment: Inhibition of ABL (unknown origin)
[9] = target: RAC-alpha serine/threonine-protein kinase (Homo sapiens, UniProt P31749); experiment: Inhibition of AKT1 (unknown origin)
[10] = target: Cyclin-dependent kinase 2 (Homo sapiens, UniProt P24941); experiment: Inhibition of CDK2 (unknown origin)
[11] = target: Serine/threonine-protein kinase B-raf (Homo sapiens, UniProt P15056); experiment: Inhibition of B-RAF (unknown origin)
[12] = target: Serine/threonine-protein kinase Chk1 (Homo sapiens, UniProt O14757); experiment: Inhibition of CHK1 (unknown origin)
[13] = target: Casein kinase I isoform delta (Homo sapiens, UniProt P48730); experiment: Inhibition of CSNK1D (unknown origin)
[14] = target: Testis-specific serine/threonine-protein kinase 2 (Homo sapiens, UniProt Q96PF2); experiment: Inhibition of TSSK2 (unknown origin)
Ephrin type-B receptor 4 = Ephrin type-B receptor 4 (Homo sapiens, UniProt P54760); experiment: Inhibition of EPHB4 (unknown origin)
[15] = target: Receptor-type tyrosine-protein kinase FLT3 (Homo sapiens, UniProt P36888); experiment: Inhibition of FLT3 (unknown origin)
[16] = target: Insulin-like growth factor 1 receptor (Homo sapiens, UniProt P08069); experiment: Inhibition of IGF1R (unknown origin)
[17] = target: Inhibitor of nuclear factor kappa-B kinase subunit beta (Homo sapiens, UniProt O14920); experiment: Inhibition of IKKbeta (unknown origin)
[18] = target: Interleukin-1 receptor-associated kinase 4 (Homo sapiens, UniProt Q9NWZ3); experiment: Inhibition of IRAK4 (unknown origin)
[19] = target: Tyrosine-protein kinase JAK2 (Homo sapiens, UniProt O60674); experiment: Inhibition of JAK2 (unknown origin)
[20] = target: Tyrosine-protein kinase Lck (Homo sapiens, UniProt P06239); experiment: Inhibition of LCK (unknown origin)
[21] = target: Hepatocyte growth factor receptor (Homo sapiens, UniProt P08581); experiment: Inhibition of MET (unknown origin)
Chain of Hepatocyte growth factor receptor (P08581 whole entry): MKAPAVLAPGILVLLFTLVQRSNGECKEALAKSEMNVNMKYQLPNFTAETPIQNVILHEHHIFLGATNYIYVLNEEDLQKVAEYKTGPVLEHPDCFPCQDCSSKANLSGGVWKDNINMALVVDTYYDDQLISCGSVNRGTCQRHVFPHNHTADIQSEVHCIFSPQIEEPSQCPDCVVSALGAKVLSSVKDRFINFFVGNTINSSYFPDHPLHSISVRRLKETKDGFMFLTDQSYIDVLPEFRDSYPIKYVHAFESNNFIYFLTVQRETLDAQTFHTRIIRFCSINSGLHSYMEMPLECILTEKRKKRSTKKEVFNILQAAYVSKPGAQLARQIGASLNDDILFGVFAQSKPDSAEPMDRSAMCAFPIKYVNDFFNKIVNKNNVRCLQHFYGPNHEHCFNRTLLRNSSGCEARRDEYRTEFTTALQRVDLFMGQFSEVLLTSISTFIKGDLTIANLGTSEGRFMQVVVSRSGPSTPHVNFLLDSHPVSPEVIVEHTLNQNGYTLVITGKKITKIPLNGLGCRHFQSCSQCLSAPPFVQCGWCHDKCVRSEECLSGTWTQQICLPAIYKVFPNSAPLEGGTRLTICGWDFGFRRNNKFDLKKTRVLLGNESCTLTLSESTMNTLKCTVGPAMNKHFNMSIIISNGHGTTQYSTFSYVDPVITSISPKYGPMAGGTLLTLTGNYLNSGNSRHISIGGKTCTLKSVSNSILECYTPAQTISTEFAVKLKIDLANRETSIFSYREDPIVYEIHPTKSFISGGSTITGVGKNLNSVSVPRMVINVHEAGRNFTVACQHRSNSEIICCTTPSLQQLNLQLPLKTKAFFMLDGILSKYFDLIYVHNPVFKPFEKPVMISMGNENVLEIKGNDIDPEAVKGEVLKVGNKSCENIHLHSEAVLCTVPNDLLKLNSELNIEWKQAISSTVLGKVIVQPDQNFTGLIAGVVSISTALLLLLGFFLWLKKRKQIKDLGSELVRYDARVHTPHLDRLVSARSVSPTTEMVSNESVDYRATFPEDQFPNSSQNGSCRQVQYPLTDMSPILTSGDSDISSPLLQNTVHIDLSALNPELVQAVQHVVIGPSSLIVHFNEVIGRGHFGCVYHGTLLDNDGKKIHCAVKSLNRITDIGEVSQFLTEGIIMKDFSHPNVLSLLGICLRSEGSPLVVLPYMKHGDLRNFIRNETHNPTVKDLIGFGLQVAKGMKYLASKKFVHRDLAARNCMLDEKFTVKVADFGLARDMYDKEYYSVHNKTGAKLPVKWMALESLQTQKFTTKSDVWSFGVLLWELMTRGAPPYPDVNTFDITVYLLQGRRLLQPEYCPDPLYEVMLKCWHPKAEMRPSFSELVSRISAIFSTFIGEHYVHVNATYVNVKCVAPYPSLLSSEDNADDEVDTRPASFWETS

[22] = target: Serine/threonine-protein kinase 3 (Homo sapiens, UniProt Q13188); experiment: Inhibition of MST2 (unknown origin)
[23] = target: Serine/threonine-protein kinase Nek2 (Homo sapiens, UniProt P51955); experiment: Inhibition of NEK2 (unknown origin)
[24] = target: Protein kinase C alpha type (Homo sapiens, UniProt P17252); experiment: Inhibition of PKCA (unknown origin)
[25] = target: Serine/threonine-protein kinase PLK3 (Homo sapiens, UniProt Q9H4B4); experiment: Inhibition of PLK3 (unknown origin)
[26] = target: Rho-associated protein kinase 2 (Homo sapiens, UniProt O75116); experiment: Inhibition of ROCK2 (unknown origin)
[27] = target: Ribosomal protein S6 kinase alpha-3 (Homo sapiens, UniProt P51812); experiment: Inhibition of RSK2 (unknown origin)
[28] = target: Epidermal growth factor receptor (Homo sapiens, UniProt P00533); experiment: Inhibition of EGFR (unknown origin)
[29] = target: Mitogen-activated protein kinase 11 (Homo sapiens, UniProt Q15759); experiment: Inhibition of p38beta (unknown origin)
[30] = target: Dual specificity mitogen-activated protein kinase kinase 1 (Homo sapiens, UniProt Q02750); experiment: Inhibition of MEK1 (unknown origin)
[31] = target: Vascular endothelial growth factor receptor 1 (Homo sapiens, UniProt P17948); experiment: Inhibition of VEGFR1 (unknown origin)
Chain of Vascular endothelial growth factor receptor 1 (P17948 whole entry): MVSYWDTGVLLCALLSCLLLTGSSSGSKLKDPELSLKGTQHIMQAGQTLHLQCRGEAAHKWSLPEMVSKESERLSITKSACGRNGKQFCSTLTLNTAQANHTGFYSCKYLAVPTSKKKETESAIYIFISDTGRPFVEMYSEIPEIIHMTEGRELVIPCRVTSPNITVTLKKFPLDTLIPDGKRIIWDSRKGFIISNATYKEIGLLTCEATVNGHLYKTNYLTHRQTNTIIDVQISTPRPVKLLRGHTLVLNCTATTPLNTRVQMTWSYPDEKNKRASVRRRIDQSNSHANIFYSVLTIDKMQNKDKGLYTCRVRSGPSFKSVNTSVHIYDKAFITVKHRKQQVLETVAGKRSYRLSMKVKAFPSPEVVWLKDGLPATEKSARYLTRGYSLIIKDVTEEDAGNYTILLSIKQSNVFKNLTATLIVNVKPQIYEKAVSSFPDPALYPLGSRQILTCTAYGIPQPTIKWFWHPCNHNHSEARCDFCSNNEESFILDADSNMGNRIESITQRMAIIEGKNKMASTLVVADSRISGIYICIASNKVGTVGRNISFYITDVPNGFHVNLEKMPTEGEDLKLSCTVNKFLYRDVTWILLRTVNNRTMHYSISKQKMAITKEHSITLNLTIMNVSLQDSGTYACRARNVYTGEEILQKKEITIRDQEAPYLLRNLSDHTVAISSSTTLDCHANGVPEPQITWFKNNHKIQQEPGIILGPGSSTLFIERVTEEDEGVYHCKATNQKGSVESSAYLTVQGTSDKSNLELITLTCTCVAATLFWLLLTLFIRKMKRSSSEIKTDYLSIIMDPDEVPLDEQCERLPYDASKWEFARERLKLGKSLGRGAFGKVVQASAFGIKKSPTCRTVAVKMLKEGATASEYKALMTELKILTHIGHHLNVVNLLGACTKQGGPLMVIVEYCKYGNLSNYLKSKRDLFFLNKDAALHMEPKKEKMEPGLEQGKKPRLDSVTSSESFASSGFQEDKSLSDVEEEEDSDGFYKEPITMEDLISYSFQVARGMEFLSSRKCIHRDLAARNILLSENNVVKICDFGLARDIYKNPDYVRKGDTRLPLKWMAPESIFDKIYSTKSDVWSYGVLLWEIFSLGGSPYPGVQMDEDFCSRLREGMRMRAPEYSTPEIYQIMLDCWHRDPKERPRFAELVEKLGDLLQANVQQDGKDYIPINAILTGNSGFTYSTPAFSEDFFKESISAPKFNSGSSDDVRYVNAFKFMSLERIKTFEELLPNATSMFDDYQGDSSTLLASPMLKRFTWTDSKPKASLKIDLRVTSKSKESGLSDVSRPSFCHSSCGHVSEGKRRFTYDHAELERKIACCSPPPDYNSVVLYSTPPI

[32] = target: Cyclin-dependent kinase 4 (Homo sapiens, UniProt P11802); experiment: Inhibition of CDK4 (unknown origin)
[33] = target: Glycogen synthase kinase-3 beta (Homo sapiens, UniProt P49841); experiment: Inhibition of GSK3beta (unknown origin)
Chain of Glycogen synthase kinase-3 beta (P49841 whole entry): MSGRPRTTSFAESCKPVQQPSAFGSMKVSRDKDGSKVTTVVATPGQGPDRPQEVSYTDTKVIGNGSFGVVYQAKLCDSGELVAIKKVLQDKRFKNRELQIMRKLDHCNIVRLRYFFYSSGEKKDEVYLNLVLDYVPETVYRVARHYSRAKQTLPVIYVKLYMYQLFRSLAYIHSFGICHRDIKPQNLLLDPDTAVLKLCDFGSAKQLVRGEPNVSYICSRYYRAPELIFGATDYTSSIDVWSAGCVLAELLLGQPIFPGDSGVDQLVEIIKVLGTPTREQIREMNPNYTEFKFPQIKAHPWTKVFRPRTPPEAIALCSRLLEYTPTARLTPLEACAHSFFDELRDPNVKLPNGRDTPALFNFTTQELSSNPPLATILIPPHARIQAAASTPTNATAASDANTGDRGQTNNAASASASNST

[34] = target: Cyclin-dependent kinase 6 (Homo sapiens, UniProt Q00534); experiment: Inhibition of CDK6 (unknown origin)
A2058 [35] = experiment: Inhibition of RSK phosphorylation in human A2058 cells after 4 hrs by immunoblotting analysis; type: cell-based
[36] = target: Mitogen-activated protein kinase 3 (Homo sapiens) (UniProt P27361); experiment: Inhibition of ERK1 phosphorylation in human A2058 cells after 4 hrs by immunoblotting analysis; type: cell-based
Chain of Mitogen-activated protein kinase 3 (Homo sapiens) (P27361 whole entry): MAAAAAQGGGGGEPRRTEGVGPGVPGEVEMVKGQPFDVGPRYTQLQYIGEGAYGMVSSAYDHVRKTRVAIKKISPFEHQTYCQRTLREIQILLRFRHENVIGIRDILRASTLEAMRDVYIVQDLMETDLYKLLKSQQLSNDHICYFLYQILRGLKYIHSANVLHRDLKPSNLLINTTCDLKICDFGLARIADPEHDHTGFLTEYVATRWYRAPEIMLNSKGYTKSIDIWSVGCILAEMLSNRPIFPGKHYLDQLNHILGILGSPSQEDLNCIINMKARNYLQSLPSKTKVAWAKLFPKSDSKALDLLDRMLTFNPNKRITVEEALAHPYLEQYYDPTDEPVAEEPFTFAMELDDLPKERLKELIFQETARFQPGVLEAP
Procedure, shortened: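 A2058 cells treated 4 h at 37 °C with 0–10000 nM compound (150, 312, 625, 1250, 2500, 5000, 10000 nM). Equal-protein lysates immunoblotted for phospho-ERK1,2 and total ERK1,2, developed by ECL. A MEK inhibitor serves as positive control.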

[37] = Cytotoxicity against human A375SM cells expressing BRAF mutant after 3 days by proliferation assay; type: functional, cell-based; settings: A375-SM, 72 h; procedure, shortened: as §1
COLO 205 = experiment: Cytotoxicity against human COLO205 cells expressing BRAF mutant after 3 days by proliferation assay; type: functional, cell-based; settings: COLO 205, 72 h; procedure, shortened: as §1
CHL-1 = experiment: Cytotoxicity against human CHL-1 cells expressing wild type BRAF after 3 days by proliferation assay; type: functional, cell-based; settings: CHL-1, 72 h

T1 sequence (P28482 whole entry): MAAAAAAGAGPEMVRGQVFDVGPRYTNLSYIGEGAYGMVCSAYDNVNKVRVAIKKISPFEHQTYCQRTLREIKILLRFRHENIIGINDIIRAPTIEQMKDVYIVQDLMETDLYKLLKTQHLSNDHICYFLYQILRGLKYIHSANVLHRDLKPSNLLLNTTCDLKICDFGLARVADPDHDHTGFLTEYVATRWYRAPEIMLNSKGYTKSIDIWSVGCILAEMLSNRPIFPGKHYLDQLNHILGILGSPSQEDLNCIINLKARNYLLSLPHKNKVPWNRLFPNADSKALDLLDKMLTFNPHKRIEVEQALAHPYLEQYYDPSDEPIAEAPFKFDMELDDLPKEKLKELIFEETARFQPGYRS

## CC(=O)c1ccc(N2CCN(C(=O)CN3CC[C@@H](C(=O)Nc4ccc(O)c(C)c4)C3)CC2)cc1
[1]
  IC50: 2.5 µM
[2]
  Activity: inactive
[3]
  Activity: inactive
[4]
  IC50: 4.2 µM

## CC(=O)c1ccc(N2CCN(C(=O)CN3CCC(C(=O)Nc4ccc(O)cc4)C3)CC2)cc1 (racemic)
[1]
  IC50: 18.6 µM
[2]
  Activity: inactive
[3]
  Activity: inactive
[5]
  Kd: 1.89 µM
[6]
  Kd: 1.06 µM
[4]
  IC50: 4 µM

## O=C(Nc1ccc(O)c(Cl)c1)[C@@H]1CCN(CC(=O)N2CCN(c3ccc(-c4ccsc4)cc3)CC2)C1
[1]
  IC50: 20 µM
[2]
  Activity: inactive
[3]
  Activity: inactive
[5]
  Kd: 0.98 µM
[6]
  Kd: 0.29 µM
[4]
  IC50: 2.1 µM

## O=C(NOC[C@H](O)CO)c1ccc(F)c(F)c1Nc1ccc(I)cc1F [MIRDAMETINIB]
[1]
  IC50: > 40 µM
[5]
  Kd: > 10 µM
[6]
  Kd: > 10 µM
[4]
  IC50: 0.025 µM

## CC(=O)c1ccc(N2CCN(C(=O)CN3CC[C@@H](C(=O)Nc4ccc(O)c(Cl)c4)C3)CC2)cc1
A2058 [7]
  IC50: 28.8 µM
[1]
  IC50: 2.6 µM
[8]
  IC50: > 30 µM
[9]
  IC50: > 30 µM
[10]
  IC50: > 50 µM
[11]
  IC50: > 30 µM
[12]
  IC50: > 30 µM
[13]
  IC50: > 30 µM
[14]
  IC50: > 30 µM
Ephrin type-B receptor 4
  IC50: > 30 µM
[15]
  IC50: > 30 µM
[16]
  IC50: > 30 µM
[17]
  IC50: > 30 µM
[18]
  IC50: > 30 µM
[19]
  IC50: > 30 µM
[20]
  IC50: > 30 µM
[21]
  IC50: > 30 µM
[22]
  IC50: > 30 µM
[23]
  IC50: > 30 µM
[24]
  IC50: > 30 µM
[25]
  IC50: > 30 µM
[26]
  IC50: > 30 µM
[27]
  IC50: 27 µM
[28]
  IC50: > 50 µM
[29]
  IC50: > 50 µM
[30]
  IC50: > 20 µM
[31]
  IC50: > 50 µM
[32]
  IC50: > 50 µM
[33]
  IC50: > 50 µM
[34]
  IC50: > 50 µM
A2058 [35]
  inhibition: Dose-dependent effect
[36]
  inhibition: Dose-dependent effect
[37]
  IC50: 11.5 µM
COLO 205
  IC50: 10.8 µM
CHL-1
  IC50: > 100 µM
[2]
  Activity: inactive
[3]
  Activity: inactive
[5]
  Kd: 0.14 µM
[6]
  Kd: 0.05 µM
[4]
  IC50: 0.36 µM

## CC(=O)c1ccc(N2CCN(C(=O)CN3CC[C@@H](C(=O)Nc4ccc(O)c(F)c4)C3)CC2)cc1
[1]
  IC50: 11.6 µM
[2]
  Activity: inactive
[3]
  Activity: inactive
[5]
  Kd: 0.63 µM
[6]
  Kd: 0.28 µM
[4]
  IC50: 1.3 µM

## O=C(Nc1ccc(O)c(Cl)c1)[C@@H]1CCN(CC(=O)N2CCN(c3cccc(Cl)c3)CC2)C1
[1]
  IC50: 2.1 µM
[2]
  Activity: inactive
[3]
  Activity: inactive
[5]
  Kd: 0.15 µM
[6]
  Kd: 0.07 µM
[4]
  IC50: 0.7 µM

## CC(=O)c1ccc(N2CCN(C(=O)CN3CC[C@@H](C(=O)Nc4ccc(O)c(Br)c4)C3)CC2)cc1
[1]
  IC50: 3.6 µM
[2]
  Activity: inactive
[3]
  Activity: inactive
[4]
  IC50: 0.44 µM

## CC(=O)c1ccc(N2CCN(C(=O)CN3CC[C@@H](C(=O)Nc4cc(Cl)c(O)c(Cl)c4)C3)CC2)cc1
[2]
  Activity: inactive
[3]
  Activity: inactive
[5]
  Kd: > 10 µM
[6]
  Kd: > 10 µM
[4]
  IC50: > 10 µM

## O=C(Nc1ccc(O)c(Cl)c1)[C@@H]1CCN(CC(=O)N2CCN(c3nc4ccccc4s3)CC2)C1
[1]
  IC50: 1.6 µM
[2]
  Activity: inactive
[3]
  Activity: inactive
[5]
  Kd: 0.27 µM
[6]
  Kd: 0.17 µM
[4]
  IC50: 0.48 µM

## CC(=O)c1ccc(N2CCN(C(=O)CN3CC[C@@H](C(=O)Nc4ccc(O)cc4Cl)C3)CC2)cc1
[1]
  IC50: 50 µM
[2]
  Activity: inactive
[3]
  Activity: inactive
[5]
  Kd: > 10 µM
[6]
  Kd: > 10 µM
[4]
  IC50: 12.7 µM

## O=C(Nc1ccc(O)c(Cl)c1)[C@@H]1CCN(CC(=O)N2CCN(c3ccc(-c4ccoc4)cc3)CC2)C1
[1]
  IC50: 5.5 µM
[2]
  Activity: inactive
[3]
  Activity: inactive
[5]
  Kd: 0.33 µM
[6]
  Kd: 0.12 µM
[4]
  IC50: 1.4 µM

## O=C(Nc1ccc(O)c(Cl)c1)[C@@H]1CCN(CC(=O)N2CCN(c3ccc(-c4ccccc4)cc3)CC2)C1
[1]
  IC50: 4.4 µM
[2]
  Activity: inactive
[3]
  Activity: inactive
[5]
  Kd: 0.72 µM
[6]
  Kd: 0.15 µM
[4]
  IC50: 5.6 µM

## O=C(Nc1ccc(O)cc1)C1CCN(CC(=O)N2CCN(c3cccc(Cl)c3)CC2)C1 (racemic)
[1]
  IC50: 12.2 µM
[2]
  Activity: inactive
[3]
  Activity: inactive
[5]
  Kd: 1.65 µM
[6]
  Kd: 0.92 µM
[4]
  IC50: 3.4 µM

## O=C(Nc1ccc(O)c(Cl)c1)[C@@H]1CCN(CC(=O)N2CCN(c3ccc(Br)cc3)CC2)C1
[1]
  IC50: 8.2 µM
[2]
  Activity: inactive
[3]
  Activity: inactive
[5]
  Kd: 2.65 µM
[6]
  Kd: 0.93 µM
[4]
  IC50: 5 µM

## CC(=O)c1ccc(N2CCN(C(=O)CN3CC[C@H](C(=O)Nc4ccc(O)c(Cl)c4)C3)CC2)cc1
[1]
  IC50: 32 µM
[2]
  Activity: inactive
[3]
  Activity: inactive
[5]
  Kd: 0.87 µM
[6]
  Kd: 0.36 µM
[4]
  IC50: 3.6 µM

## CC(=O)c1ccc(N2CCN(C(=O)CN3CCC(C(=O)Nc4ccc(O)c(Cl)c4)C3)CC2)cc1 (racemic)
[1]
  IC50: 4.2 µM
[2]
  Activity: inactive
[3]
  Activity: inactive
[5]
  Kd: 0.27 µM
[6]
  Kd: 0.15 µM
[4]
  IC50: 1.2 µM
